Data published in publication PMC8258284 (Infection & Chemotherapy, 2021).
Values joined by “and” are separate entries in the source; they are usually repeats but may differ in a detail not shown here. Equal values may be shown once. “Also recorded” adds a separate entry of the source. Where a name gives a salt, the structure may show the parent alone. Marks after values point to notes of the source that are not given here.

Tests used:
[1] = system: Intracellular amastigotes of L. (V.) braziliensis; experiment: Intracellular amastigote inhibition in transformed THP-1 cells; type: cell-based, Leishmania (Viannia) braziliensis
Method in brief: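 PMA-differentiated (72 h) THP-1 cells infected with latent-phase L. (V.) braziliensis MHOM/BR/75/M2903 promastigotes, 8 × 10^5 cells/mL. Exposed 24 h to NE serial dilutions (1:2–1:1,000), vehicle, ClAlPc (0.04–20 µM) or PM (244.0–121,827.0 µM) solutions. Then 400–700 nm light, 32°C, 32 min, 5 J/cm2, or kept non-irradiated, followed by 24 h dark. Giemsa counts of infected/uninfected cells give % inhibition versus untreated controls. PI = % inhibition at 0 J/cm2 / % at 5 J/cm2.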

[2] = type: in vivo, BALB/c mice; settings: range over organs after topical NE treatment; listed as PM
Method in brief: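 Healthy female BALB/c mice, 7–9 weeks (N = 3/group), received 50 μL NE topically at the tail base every three days for 15 days. ClAlPc groups were irradiated (672 ± 40 nm, 7 min, 20 J/cm2) 30 min post-application. Six days after treatment, liver, spleen, kidney and treated skin (20–25 mg) were macerated, sonicated and centrifuged 10 min at 10,000 rpm. Supernatants were taken up in Trizma buffer pH 7.8, and PM was measured by C18 HPLC after 1-fluoro-2,4-dinitrobenzene derivatization.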

THP-1 cell = THP-1 cell toxicity; type: cell-based, Human
Method in brief: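 Non-infected THP-1 cells were PMA-transformed (72 h) and seeded at 8 × 10^5 cells/mL. Treated 24 h with NE serial dilutions (1:2–1:1,000), vehicle, or ClAlPc/PM solutions. Irradiated at 37°C with 400–700 nm light, 32 min, 5 J/cm2, or left non-irradiated, then incubated 24 h in the dark. Viability read by MTT; % toxicity calculated relative to untreated controls.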

cutaneous leishmaniasis = settings: different CL topical formulations alone or combined; cited from earlier work
[3] = system: Promastigotes of L. (V.) braziliensis (MHOM/BR/75/M2903); experiment: Promastigote inhibition; type: cell-based, Leishmania (Viannia) braziliensis
[4] = Ex vivo skin permeation and retention test; type: in vitro ADME, mice
[5] = dilution 100 (0.4 µM ClAlPc), PDT + (5 J/cm^2)
[6] = dilution 1,000, PDT + (5 J/cm^2)

NC[C@@H]1O[C@H](O[C@H]2[C@@H](O)[C@H](O[C@@H]3[C@@H](O)[C@H](N)C[C@H](N)[C@H]3O[C@H]3O[C@H](CO)[C@@H](O)[C@H](O)[C@H]3N)O[C@@H]2CO)[C@H](N)[C@@H](O)[C@@H]1O [PM (s), paromomycin sulfate]
% of inhibition (mean ± SD), Intracellular amastigotes ([1]; dilution 50, PDT + (5 J/cm^2)): 54.1 ± 2.6% | % of inhibition (mean ± SD), Intracellular amastigotes ([1]; dilution 50, PDT −): 60.6 ± 2.4% | % of inhibition (mean ± SD), Intracellular amastigotes [1, 5]: 46.6 ± 2.8% | % of inhibition (mean ± SD), Intracellular amastigotes ([1]; dilution 100, PDT −): 48.5 ± 5.8% | % of inhibition (mean ± SD), Intracellular amastigotes ([1]; dilution 300, PDT + (5 J/cm^2)): 30.3 ± 2.8% | % of inhibition (mean ± SD), Intracellular amastigotes ([1]; dilution 300, PDT −): 27.3 ± 8.1% | % of inhibition (mean ± SD), Intracellular amastigotes ([1]; dilution 500, PDT + (5 J/cm^2)): 0% | % of inhibition (mean ± SD), Intracellular amastigotes ([1]; dilution 500, PDT −): 2.3 ± 1.1% | Concentrations of PM detected in organs [2]: 27.3 - 292.5 μM/25 mg and 27.26 - 292.49 μM/25 mg | % of inhibition (mean ± SD), THP-1 cell (THP-1 cell; dilution 2, PDT + (5 J/cm^2)): 78.7 ± 5.3% | % of inhibition (mean ± SD), THP-1 cell (THP-1 cell; dilution 2, PDT −): 79.2 ± 3.0% | % of inhibition (mean ± SD), THP-1 cell (THP-1 cell; dilution 10, PDT + (5 J/cm^2)): 34.3 ± 5.2% | % of inhibition (mean ± SD), THP-1 cell (THP-1 cell; dilution 10, PDT −): 33.1 ± 3.5% | % of inhibition (mean ± SD), THP-1 cell (THP-1 cell; dilution 100, PDT + (5 J/cm^2)): 18.6 ± 5.1% | % of inhibition (mean ± SD), THP-1 cell (THP-1 cell; dilution 100, PDT −): 17.9 ± 8.0^a % | % of inhibition (mean ± SD), THP-1 cell (THP-1 cell; [6]): 0.7 ± 1.0% | % of inhibition (mean ± SD), THP-1 cell (THP-1 cell; dilution 1,000, PDT −): 0.3 ± 0.6% | Healing rates (clinical efficacy) (cutaneous leishmaniasis): 53.3 to 90.0% | % of inhibition (mean ± SD), Promastigotes ([3]; dilution 2, PDT + (5 J/cm^2)): 78.7 ± 5.9% | % of inhibition (mean ± SD), Promastigotes ([3]; dilution 2, PDT −): 78.5 ± 3.3% | % of inhibition (mean ± SD), Promastigotes ([3]; dilution 10, PDT + (5 J/cm^2)): 98.5 ± 1.4% | % of inhibition (mean ± SD), Promastigotes ([3]; dilution 10, PDT −): 98.4 ± 1.6% | % of inhibition (mean ± SD), Promastigotes [3, 5]: 99.9 ± 0.0% | % of inhibition (mean ± SD), Promastigotes ([3]; dilution 100, PDT −): 99.9 ± 0.0% | % of inhibition (mean ± SD), Promastigotes [3, 6]: 100% | % of inhibition (mean ± SD), Promastigotes ([3]; dilution 1,000, PDT −): 100%

chloroaluminium phthalocyanine [ClAlPc (s)]
% of inhibition (mean ± SD), Intracellular amastigotes ([1]; dilution 50, PDT + (5 J/cm^2)): 93.4 ± 2.8% | % of inhibition (mean ± SD), Intracellular amastigotes ([1]; dilution 50, PDT −): 2.8 ± 0.3% | % of inhibition (mean ± SD), Intracellular amastigotes [1, 5]: 65.8 ± 4.7% | % of inhibition (mean ± SD), Intracellular amastigotes ([1]; dilution 100, PDT −): 0.5 ± 0.8% | % of inhibition (mean ± SD), Intracellular amastigotes ([1]; dilution 300, PDT + (5 J/cm^2)): 21.8 ± 7.0^a % | % of inhibition (mean ± SD), Intracellular amastigotes ([1]; dilution 300, PDT −): 0.4 ± 0.0% | % of inhibition (mean ± SD), Intracellular amastigotes ([1]; dilution 500, PDT + (5 J/cm^2)): 6.9 ± 2.1^a % | % of inhibition (mean ± SD), Intracellular amastigotes ([1]; dilution 500, PDT −): 0% | % of inhibition (mean ± SD), THP-1 cell (THP-1 cell; dilution 2, PDT + (5 J/cm^2)): 97.8 ± 0.6% | % of inhibition (mean ± SD), THP-1 cell (THP-1 cell; dilution 2, PDT −): 4.5 ± 1.7% | % of inhibition (mean ± SD), THP-1 cell (THP-1 cell; dilution 10, PDT + (5 J/cm^2)): 97.6 ± 0.5% | % of inhibition (mean ± SD), THP-1 cell (THP-1 cell; dilution 10, PDT −): 0% | % of inhibition (mean ± SD), THP-1 cell (THP-1 cell; dilution 100, PDT + (5 J/cm^2)): 49.1 ± 4.8% | % of inhibition (mean ± SD), THP-1 cell (THP-1 cell; dilution 100, PDT −): 0% | % of inhibition (mean ± SD), THP-1 cell (THP-1 cell; [6]): 13.8 ± 4.1% | % of inhibition (mean ± SD), THP-1 cell (THP-1 cell; dilution 1,000, PDT −): 0% | % of inhibition (mean ± SD), Promastigotes ([3]; dilution 2, PDT + (5 J/cm^2)): 100% | % of inhibition (mean ± SD), Promastigotes ([3]; dilution 2, PDT −): 0.3 ± 0.7% | % of inhibition (mean ± SD), Promastigotes ([3]; dilution 10, PDT + (5 J/cm^2)): 100% | % of inhibition (mean ± SD), Promastigotes ([3]; dilution 10, PDT −): 1.0 ± 1.0% | % of inhibition (mean ± SD), Promastigotes ([3]; dilution 100, PDT −): 0% | % of inhibition (mean ± SD), Promastigotes [3, 6]: 0% | % of inhibition (mean ± SD), Promastigotes ([3]; dilution 1,000, PDT −): 0% | ClAlPc retained in the epidermis/dermis ([4]; after 24 h): 26.27 μM/cm^2 | ClAlPc retained by the stratum corneum ([4]; after 24 h, tape stripping): 143.97 μM/cm^2 | ClAlPc skin permeation (receptor compartment) ([4]; any time point up to 24 h): No skin ClAlPc permeation was observed; also recorded: did not permeate through the skin
